# From PubChem
# Most compounds without a hit are left out; they make up all but 2.7% or so of the library.
# Yeast life ext – extends the lifespan of yeast; actives 0.68% (n = 130,000); inhibition of the nicotinamide effect, % at 10 µM; S. cerevisiae growth with nicotinamide, OD615; deaD strain in restrictive glucose medium; AID 775;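 active = inhibition above a set limit, placed 3 SD over the median of all compounds, cut at about 26% in these data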;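 also: 0% = nicotinamide-treated wells and 100% = cells grown without nicotinamide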
#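 Buffer or medium: CSMM-D glucose medium, restrictive; test system: modified budding yeast, DeaD strain; compound: single dose 10 µM compound, 0.25% DMSO; schedule: culture preincubation 4 h, compound exposure 48 h, both 30 °C; detection: optical density (absorbance) at 615 nm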
# RAM inhibit – inhibitors of the yeast RAM network; S. cerevisiae dse1pr::URA3 reporter, 5-FOA growth OD615, 2 d; analog-sensitive cbk1-as2 kinase mutant strain; inhibition, % at 50 µM; actives 1.8% (n = 190,000);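 active = inhibition above a set limit, 3 SD over mean compound inhibition, cut at about 8.4% in these data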;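 also: 0% = DMSO-only wells with no growth and 100% = 10 µM 1-NA-PP1 full growth; inhibition rescues growth on 5-FOA so higher OD means more RAM inhibition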
# SDO1 yeast rescue – restores growth of sdo1-depleted yeast; S. cerevisiae sdo1-depleted JHY4D growth rescue, OD600 30 h; hits give high values; pdr5 snq2 efflux-pump mutant strain; z-score at 10 µM; actives 0.21% (n = 140,000); AID 817;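 active = z-score above 3 at both the 24 hr and the 30 hr optical density reads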;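 also: z-score against mean and SD of all compound wells on the same plate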
# Yeast growth inh – yeast BB579 growth reduction in restrictive medium | S. cerevisiae BB579 growth, OD615, 48 h | inhibition, % at 10 µM | actives 0.51% (n = 140,000);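 active = inhibition above a set limit, 3 SD over the mean compound inhibition, cut at about 44% in these data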
#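 Test system: S. cerevisiae DeaD strain BB579 yeast; Medium: restrictive CSMM-D medium; Compound: one dose, 10 µM compound with 0.25% DMSO; Incubation: 4 h cell preincubation, 48 h compound exposure, 30 °C humidified; Signal: OD at 615 nm; Benchmarks: amphotericin B at 10 µg/mL as positive control.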
# An asterisk follows results filed as active; / = no result given.
SMILES,Yeast life ext,RAM inhibit,SDO1 yeast rescue,Yeast growth inh
O=C(COc1ccccc1C(=O)c1cnn(-c2ccccc2)c1)Nc1ccccc1,-7,5,-1.2,-10
O=C(O)[C@H](Cc1ccccc1)NC(=O)C(c1ccccc1)(c1ccccc1)c1ccccc1,/,6,/,/
C=CCn1c(SCC(=O)N2CCCCC2)nc(O)cc1=O,48*,-1,-0.36,5
O=C(O)CCc1nn2c3ccccc3n(Cc3ccccc3F)c2nc1=O,/,3,/,/
COc1ccc(/C=C/C(=O)NC(=S)Nc2ccc(S(=O)(=O)Nc3cc(OC)ncn3)cc2)cc1,/,8.7*,/,/
C=C(C(=O)c1ccccc1)C(C)CC(=O)c1ccccc1 (stereo not given),34*,0,-1,-17
CCN(CCO)C(=O)C12CCC(C)(C(=O)C1)C2(C)C (stereo not given),68*,0,0.37,-1
CCC(Sc1nc2c(cnn2-c2ccc(Cl)cc2)c(=O)[nH]1)C(=O)OC (stereo not given),3,4,-1.6,-17
COc1ccccc1/C=C(\NC(=O)c1ccc(OC)c(OC)c1)C(=O)Nc1ccc([N+](=O)[O-])cc1,5,8.5*,0.47,-19
CCOC(=O)/C(=N\Nc1cccc(C(F)(F)F)c1)N(CCOC)CCOC,-11,0,-0.35,54*
O=c1c(-c2nnc(SCc3ccc(Cl)cc3)o2)cccn1Cc1ccccc1,6,6,-1.3,-98
CCCCOc1ccc(C(=O)Nc2ccc(C)cc2[N+](=O)[O-])cc1,-1,9.1*,0.71,-1
C/C(=N\OC(=O)NC1CCCCC1)c1sc(-c2ccccc2)nc1C,-13,10*,-1.2,-8
CCOc1ccc(C2c3[nH]c4ccccc4c3CCN2CCCn2cccn2)cc1 (stereo not given),/,0,/,/
CCN(CC)S(=O)(=O)c1ccc(N2CCCC2)c(NS(=O)(=O)c2ccc(F)cc2)c1,9,9.8*,-0.77,-7
CCc1cccc(NC(=O)CCSCCC(=O)Nc2cccc(CC)c2)c1,-10,9.9*,0.3,-10
COC(=O)c1sc(-c2ccccc2)cc1NC(=O)c1ccccc1,0,4,-1.1,-14
O=C1NCCN(Cc2ccc(Cl)c(F)c2)C1CC(=O)N1CCCCO1 (stereo not given),/,1,/,/
COc1cccc(NC(=O)NC(C)C2CC3CCC2C3)c1 (stereo not given),/,4,/,/
COc1ccc(Br)cc1-c1nc(CCl)cs1,/,4,/,/
CCCn1c(C)cc(C(=O)COc2ncnc3sccc23)c1C,49*,1,-1.1,0
COc1ccc(C2NC(=O)NC(c3ccccc3)=C2c2nc3ccccc3s2)cc1 (stereo not given),-7,8.7*,-0.53,-41
COC(=O)c1ccc(COc2ccccc2/C=C(\C#N)C(=O)Nc2ccc(C)cc2)cc1,6,4,-0.87,-31
CC(=O)Oc1oc(-c2ccccc2)nc1C=Nc1ccccc1,46*,-1,-0.71,-16
CN(C)CCNC(=O)CNC(=S)N(Cc1ccccc1)Cc1ccccc1F,/,-1,/,/
SMILES,Yeast life ext,RAM inhibit,SDO1 yeast rescue,Yeast growth inh
CC(C)COc1ccc(CSCCNC(=S)Nc2ccccc2)cc1,-4,9.0*,-0.71,-5
CC(Sc1nc(NC(C)(C)C)nc(N(C)C)n1)C(=O)Nc1ccccc1 (stereo not given),/,3,/,/
Cn1nc(C(F)(F)F)c(/C=N/OCc2c(Cl)cccc2Cl)c1Cl,-6,0,0.61,-11
COc1ccc(-c2ccnc(SCC(=O)c3ccc(Cl)cc3)n2)cc1,-3,8.9*,0.18,-35
CCCCn1c(N)c(N(CC)C(=O)CSc2nnnn2-c2cc(C)ccc2C)c(=O)[nH]c1=O,/,1,/,/
CCOC(=O)c1ccc(NC(=S)N(CCCN2CCN(CC)CC2)Cc2cccs2)cc1,/,3,/,/
COc1cc2c(=O)n(Cc3ccco3)c(=O)n(CC(=O)c3cccc(Br)c3)c2cc1OC,-11,4,-1.2,-47
COc1cc(/C=N/OCC(=O)NC2CCCCC2C)ccc1OCc1ccc(Cl)cc1 (stereo not given),-1,11*,-0.47,-21
Cc1nn2c(-c3ccco3)nnc2c2ccccc12,-12,3,-2,88*
Cc1ccc(NC(=S)NCC2CCN(C(C)c3ccccc3)C2)cc1C (stereo not given),/,0,/,/
Cc1cccc2sc(NC(=O)C3=NN(c4ccccc4)C(=O)CC3)nc12,6,11*,-0.77,-21
C=CCn1c(SCC(=O)Nc2sc(C)c(C)c2C(=O)OCC)nnc1-c1sc(N)nc1C,-6,11*,-0.04,-28
COc1ccc(CNC(=O)/C(C#N)=C2\N=C(NC(=O)c3cccs3)c3ccccc32)cc1,-4,5,1.4,-13
Cc1ccc(C(=O)CSc2ncnc3sc4c(c23)CCC(C)C4)cc1 (stereo not given),/,8.6*,-0.29,-28
COC(=O)N/N=C/c1ccc(OS(=O)(=O)c2ccc(C)cc2)c(OC)c1,/,-1,/,/
CCc1nc2c(c(=O)c3ccccc3n2C)c(=O)n1C1CCCCCC1,28*,3,-1.2,-36
COCCOc1cc(NC(=O)c2cccc(OC)c2)c(Cl)cc1Cl,/,1,/,/
CCC(c1nnc(SCC(=O)Nc2cccnc2Cl)n1-c1ccccc1)N(C)C (stereo not given),/,1,/,/
Cc1nn(-c2c(Cl)cc(Cl)cc2Cl)c(=O)c2ccccc12,49*,1,-1.1,-6
O=S(=O)(c1ccc(S(=O)(=O)N(Cc2cccs2)CC2CCCO2)cc1)N1CCCCC1 (stereo not given),-7,1,0.85,-50
Cn1c2ccccc2c(=O)c2c(=O)n(C3CCCCCC3)c(C3CCCCC3)nc21,26*,1,-0.2,-9
CCOP(=O)(OCC)C(Nc1cccc(C(F)(F)F)c1)c1ccc(C)cc1 (stereo not given),1,5,-0.27,5
Cc1ccc(Cn2nc(C)c(NC(=O)c3nn(C)cc3Cl)c2C)cc1,/,1,0.79,-16
Cc1[nH]c2ccc(-c3n[nH]c(=S)n3-c3ccc(Br)cc3)cc2c1C,/,10*,/,/
O=C1SC(SCc2ccccc2)=N/C1=C\c1ccco1,10,8.8*,-0.78,-26
SMILES,Yeast life ext,RAM inhibit,SDO1 yeast rescue,Yeast growth inh
Cc1ccccc1OCc1csc(N)n1,/,1,/,/
COc1ccc(/C=N/Nc2ncccc2[N+](=O)[O-])c(OC)c1,/,2,/,/
NC(=O)c1ccc(NC(=O)COC(=O)CC(NC(=O)c2ccccc2Cl)c2ccccc2)cc1 (stereo not given),1,1,0.83,-13
O=C(CSc1ccc([N+](=O)[O-])cc1)Nc1cccc(S(=O)(=O)Nc2ccccc2F)c1,/,9.2*,/,/
COc1ccc(/C=N/NC(=S)Nc2ccccc2)cc1,/,-1,/,/
Cc1nn(C(C)(C)C)c(OC(=O)c2cccs2)c1Sc1ccccc1,15,11*,-0.9,-72
Cc1ccc(NC(=O)c2c(C(F)(F)F)nn(C)c2SCc2ccc(Cl)cc2)cc1C,8,11*,-0.44,-61
COc1ccccc1NC(=O)C1=C(C)NC(=O)NC1c1ccc(C)cc1 (stereo not given),-7,0,0.49,11
CCOC(=O)C1=NN(c2ccccc2C)C2=NC(C)=C(C(=O)OC)C(c3cccs3)N12 (stereo not given),/,2,-0.91,-14
CC(C)C(C(=O)O)N1C(=O)/C(=C/c2cccn2C)SC1=S (stereo not given),42*,-1,-0.3,-34
COC(=O)[C@@]1(Cc2ccc(F)cc2)[C@H]2c3cc(C(=O)N(C)C)n(CCc4ccc(OC)c(Br)c4)c3C[C@H]2CN1C(=O)c1ccccc1,9,8.7*,-0.59,-44
